Tests used:
[1] = system: Mus musculus; assay: Biodistribution was measured in mice kidney 24 hours after intravenous injection of [125I]-labeled styrylbenzene.; assay type: ADME, organism-based; conditions: in vivo
How it was run: (§1)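 ICR mice (2-3 months old, 20-30 g) under ether anesthesia received 5-10 µCi ¹²⁵I tracer in 0.15 mL saline by tail-vein injection. Animals were killed by cardiac excision at set times post-injection. Organs were removed, weighed and γ-counted. Values are % dose per organ against diluted injectate aliquots, taking blood and muscle as 7% and 40% of body weight. Mean of 3-4 mice ± SD.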

[2] = target: Amyloid-beta precursor protein (Homo sapiens, UniProt P05067); assay: Inhibition constant for aggregates of amyloid beta compared to [125I]IMSB
How it was run: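 Aβ(1-40) or Aβ(1-42) aggregated at 0.5 or 0.25 mg/mL respectively in pH 7.4 buffer (10 mM sodium phosphate, 1 mM EDTA), 37 °C, 36-42 h with shaking. Competition against ¹²⁵I radioligand with fibrils 10-50 nM (final), 10% EtOH, 1 mL. Incubation 3 h room temperature. Bound ligand collected by GF/B filtration, γ-counted. Ki by nonlinear regression. Mean ± SEM, three experiments in duplicate.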

[3] = system: Mus musculus; assay: Biodistribution was measured in mice brain 60 minutes after intravenous injection of [125I]-labeled styrylbenzene; assay type: ADME, organism-based; conditions: in vivo, 1 h; how it was run: as §1
[4] = system: Mus musculus; assay: Biodistribution was measured in mice blood 60 minutes after intravenous injection of [125I]-labeled styrylbenzene.; assay type: ADME, organism-based; conditions: in vivo, 1 h; how it was run: as §1
[5] = system: Mus musculus; assay: Biodistribution was measured in mice heart 30 minutes after intravenous injection of [125I]-labeled styrylbenzene.; assay type: ADME, organism-based; conditions: in vivo, 0.5 h; how it was run: as §1
[6] = system: Mus musculus; assay: Biodistribution was measured in mice brain 30 minutes after intravenous injection of [125I]-labeled styrylbenzene; assay type: ADME, organism-based; conditions: in vivo, 0.5 h; how it was run: as §1
[7] = system: Mus musculus; assay: Biodistribution was measured in mice kidney 60 minutes after intravenous injection of [125I]-labeled styrylbenzene.; assay type: ADME, organism-based; conditions: in vivo, 1 h; how it was run: as §1
[8] = system: Mus musculus; assay: Biodistribution was measured in mice liver 24 hours after intravenous injection of [125I]-labeled styrylbenzene.; assay type: ADME, organism-based; conditions: in vivo; how it was run: as §1
[9] = system: Mus musculus; assay: Biodistribution was measured in mice heart 24 hours after intravenous injection of [125I]-labeled styrylbenzene.; assay type: ADME, organism-based; conditions: in vivo; how it was run: as §1
[10] = system: Mus musculus; assay: Biodistribution was measured in mice spleen 60 minutes after intravenous injection of [125I]-labeled styrylbenzene.; assay type: ADME, organism-based; conditions: in vivo, 1 h
How it was run: (§2)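 ICR mice (2-3 months old, 20-30 g) under ether anesthesia; 0.15 mL saline containing 5-10 µCi ¹²⁵I tracer injected into tail vein. Sacrifice by cardiac excision at set times; organs removed, weighed, γ-counted. Expressed as % dose per organ versus diluted aliquots of injectate. Mean of three or four mice ± SD.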

[11] = system: Mus musculus; assay: Biodistribution was measured in mice lung 30 minutes after intravenous injection of [125I]-labeled styrylbenzene.; assay type: ADME, organism-based; conditions: in vivo, 0.5 h; how it was run: as §1
[12] = system: Mus musculus; assay: Biodistribution was measured in mice skin 30 minutes after intravenous injection of [125I]-labeled styrylbenzene.; assay type: ADME, organism-based, Zone of skin; conditions: in vivo, 0.5 h; how it was run: as §1
[13] = system: Mus musculus; assay: Biodistribution was measured in mice brain 2 minutes after intravenous injection of [125I]-labeled styrylbenzene; assay type: ADME, organism-based; conditions: in vivo, in the assay text read “thioflavin” for “styrylbenzene”; how it was run: as §1
[14] = system: Mus musculus; assay: Biodistribution was measured in mice liver 60 minutes after intravenous injection of [125I]-labeled styrylbenzene.; assay type: ADME, organism-based; conditions: in vivo, 1 h; how it was run: as §1
[15] = system: Mus musculus; assay: Biodistribution was measured in mice spleen 30 minutes after intravenous injection of [125I]-labeled styrylbenzene.; assay type: ADME, organism-based; conditions: in vivo, 0.5 h; how it was run: as §2
[16] = system: Mus musculus; assay: Biodistribution was measured in mice skin 60 minutes after intravenous injection of [125I]-labeled styrylbenzene.; assay type: ADME, organism-based, Zone of skin; conditions: in vivo, 1 h; how it was run: as §1
[17] = system: Mus musculus; assay: Biodistribution was measured in mice lung 24 hours after intravenous injection of [125I]-labeled styrylbenzene.; assay type: ADME, organism-based; conditions: in vivo, in the assay text read “thioflavin” for “styrylbenzene”; how it was run: as §1
[18] = system: Mus musculus; assay: Biodistribution was measured in mice muscle 60 minutes after intravenous injection of [125I]-labeled styrylbenzene.; assay type: ADME, organism-based, Muscle tissue; conditions: in vivo, 1 h; how it was run: as §1
[19] = system: Mus musculus; assay: Biodistribution was measured in mice muscle 6 hours after intravenous injection of [125I]-labeled styrylbenzene.; assay type: ADME, organism-based, Muscle tissue; conditions: in vivo; how it was run: as §1
[20] = system: Mus musculus; assay: Biodistribution was measured in mice spleen 2 minutes after intravenous injection of [125I]-labeled styrylbenzene.; assay type: ADME, organism-based; conditions: in vivo; how it was run: as §1
[21] = system: Mus musculus; assay: Biodistribution was measured in mice muscle 30 minutes after intravenous injection of [125I]-labeled styrylbenzene.; assay type: ADME, organism-based, Muscle tissue; conditions: in vivo, 0.5 h; how it was run: as §1
[22] = system: Mus musculus; assay: Biodistribution was measured in mice blood 2 minutes after intravenous injection of [125I]-labeled styrylbenzene.; assay type: ADME, organism-based; conditions: in vivo; how it was run: as §1
[23] = system: Mus musculus; assay: Biodistribution was measured in mice spleen 6 hours after intravenous injection of [125I]-labeled thioflavin.; conditions: in vivo
[24] = system: Mus musculus; assay: Biodistribution was measured in mice skin 2 minutes after intravenous injection of [125I]-labeled styrylbenzene.; assay type: ADME, organism-based, Zone of skin; conditions: in vivo; how it was run: as §1
[25] = system: Mus musculus; assay: Biodistribution was measured in mice spleen 24 hours after intravenous injection of [125I]-labeled styrylbenzene.; assay type: ADME, organism-based; conditions: in vivo
[26] = system: Mus musculus; assay: Biodistribution was measured in mice heart 60 minutes after intravenous injection of [125I]-labeled styrylbenzene.; assay type: ADME, organism-based; conditions: in vivo, 1 h; how it was run: as §1
[27] = system: Mus musculus; assay: Biodistribution was measured in mice brain 24 hours after intravenous injection of [125I]-labeled styrylbenzene; assay type: ADME, organism-based; conditions: in vivo, in the assay text read “thioflavin” for “styrylbenzene”; how it was run: as §1
[28] = system: Mus musculus; assay: Biodistribution was measured in mice liver 6 hours after intravenous injection of [125I]-labeled styrylbenzene.; assay type: ADME, organism-based; conditions: in vivo, in the assay text read “thioflavin” for “styrylbenzene”; how it was run: as §1
[29] = system: Mus musculus; assay: Biodistribution was measured in mice blood 24 hours after intravenous injection of [125I]-labeled styrylbenzene.; assay type: ADME, organism-based; conditions: in vivo; how it was run: as §1
[30] = system: Mus musculus; assay: Biodistribution was measured in mice lung 60 minutes after intravenous injection of [125I]-labeled styrylbenzene.; assay type: ADME, organism-based; conditions: in vivo, 1 h; how it was run: as §1
[31] = system: Mus musculus; assay: Biodistribution was measured in mice skin 24 hours after intravenous injection of [125I]-labeled styrylbenzene.; assay type: ADME, organism-based, Zone of skin; conditions: in vivo; how it was run: as §1
[32] = system: Mus musculus; assay: Biodistribution was measured in mice muscle 24 hourss after intravenous injection of [125I]-labeled styrylbenzene.; assay type: ADME, organism-based, Muscle tissue; conditions: in vivo; how it was run: as §1
[33] = system: Mus musculus; assay: Biodistribution was measured in mice heart 2 minutes after intravenous injection of [125I]-labeled styrylbenzene.; assay type: ADME, organism-based; conditions: in vivo; how it was run: as §1
[34] = system: Mus musculus; assay: Biodistribution was measured in mice skin 6 hours after intravenous injection of [125I]-labeled styrylbenzene.; assay type: ADME, organism-based, Zone of skin; conditions: in vivo; how it was run: as §1
[35] = system: Mus musculus; assay: Biodistribution was measured in mice brain 6 hours after intravenous injection of [125I]-labeled styrylbenzene; assay type: ADME, organism-based; conditions: in vivo; how it was run: as §1
[36] = system: Mus musculus; assay: Biodistribution was measured in mice blood 6 hours after intravenous injection of [125I]-labeled styrylbenzene.; assay type: ADME, organism-based; conditions: in vivo; how it was run: as §1
[37] = system: Mus musculus; assay: Biodistribution was measured in mice kidney 30 minutes after intravenous injection of [125I]-labeled styrylbenzene.; assay type: ADME, organism-based; conditions: in vivo, 0.5 h; how it was run: as §1
[38] = system: Mus musculus; assay: Biodistribution was measured in mice kidney 6 hours after intravenous injection of [125I]-labeled styrylbenzene.; assay type: ADME, organism-based; conditions: in vivo; how it was run: as §1
[39] = system: Mus musculus; assay: Biodistribution was measured in mice muscle 2 minutes after intravenous injection of [125I]-labeled styrylbenzene.; assay type: ADME, organism-based, Muscle tissue; conditions: in vivo, in the assay text read “thioflavin” for “styrylbenzene”; how it was run: as §1
[40] = system: Mus musculus; assay: Biodistribution was measured in mice liver 2 minutes after intravenous injection of [125I]-labeled styrylbenzene.; assay type: ADME, organism-based; conditions: in vivo; how it was run: as §1
[41] = system: Mus musculus; assay: Biodistribution was measured in mice kidney 2 minutes after intravenous injection of [125I]-labeled styrylbenzene.; assay type: ADME, organism-based; conditions: in vivo; how it was run: as §1
[42] = system: Mus musculus; assay: Biodistribution was measured in mice lung 6 hours after intravenous injection of [125I]-labeled styrylbenzene.; assay type: ADME, organism-based; conditions: in vivo, in the assay text read “thioflavin” for “styrylbenzene”; how it was run: as §1
[43] = system: Mus musculus; assay: Biodistribution was measured in mice lung 2 minutes after intravenous injection of [125I]-labeled styrylbenzene.; assay type: ADME, organism-based; conditions: in vivo; how it was run: as §1
[44] = system: Mus musculus; assay: Biodistribution was measured in mice heart 6 hours after intravenous injection of [125I]-labeled styrylbenzene.; assay type: ADME, organism-based; conditions: in vivo; how it was run: as §1
[45] = system: Mus musculus; assay: Biodistribution was measured in mice blood 30 minutes after intravenous injection of [125I]-labeled styrylbenzene.; assay type: ADME, organism-based; conditions: in vivo, 0.5 h; how it was run: as §1
[46] = system: Mus musculus; assay: Biodistribution was measured in mice liver 30 minutes after intravenous injection of [125I]-labeled styrylbenzene.; assay type: ADME, organism-based; conditions: in vivo, 0.5 h; how it was run: as §1

Chain of Amyloid-beta precursor protein (P05067 whole entry): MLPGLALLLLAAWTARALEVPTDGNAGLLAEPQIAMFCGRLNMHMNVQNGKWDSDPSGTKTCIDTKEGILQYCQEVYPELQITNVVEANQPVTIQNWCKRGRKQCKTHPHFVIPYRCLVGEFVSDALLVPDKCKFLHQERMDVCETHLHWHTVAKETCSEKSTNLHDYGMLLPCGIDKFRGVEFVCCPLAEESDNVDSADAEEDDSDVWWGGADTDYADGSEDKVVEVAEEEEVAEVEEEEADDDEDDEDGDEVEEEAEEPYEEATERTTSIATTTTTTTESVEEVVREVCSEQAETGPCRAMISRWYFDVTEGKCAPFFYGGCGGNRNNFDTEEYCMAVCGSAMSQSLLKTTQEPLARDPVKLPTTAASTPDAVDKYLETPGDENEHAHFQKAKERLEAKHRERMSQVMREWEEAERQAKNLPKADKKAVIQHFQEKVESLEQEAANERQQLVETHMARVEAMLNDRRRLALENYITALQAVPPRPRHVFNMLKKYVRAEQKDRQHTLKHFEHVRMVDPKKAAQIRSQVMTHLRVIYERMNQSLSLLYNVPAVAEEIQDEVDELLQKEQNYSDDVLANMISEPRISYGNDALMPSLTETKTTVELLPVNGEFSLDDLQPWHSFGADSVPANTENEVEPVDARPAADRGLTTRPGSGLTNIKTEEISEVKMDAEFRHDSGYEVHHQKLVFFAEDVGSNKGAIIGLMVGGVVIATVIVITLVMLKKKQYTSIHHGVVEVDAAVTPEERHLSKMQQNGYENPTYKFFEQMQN

SMILES: CN(C)c1ccc(-c2nc3ccc(I)cc3s2)cc1
- Dose/organ [1]: 0.06%
- Ki [2]: > 5 µM
- Dose/organ [3]: 1.57%
- Dose/organ [4]: 3.79%
- Dose/organ [5]: 0.2%
- Dose/organ [6]: 0.9%
- Dose/organ [7]: 2.23%
- Dose/organ [8]: 0.3%
- Dose/organ [9]: 0.01%
- Dose/organ [10]: 0.17%
- Dose/organ [11]: 0.72%
- Dose/organ [12]: 7.4%
- Dose/organ [13]: 0.6%
- Dose/organ [14]: 9.21%
- Dose/organ [15]: 0.2%
- Dose/organ [16]: 12.8%
- Dose/organ [17]: 0.03%
- Dose/organ [18]: 12.81%
- Dose/organ [19]: 2.93%
- Dose/organ [20]: 0.59%
- Dose/organ [21]: 12.89%
- Dose/organ [22]: 15.74%
- Dose/organ [23]: 0.04%
- Dose/organ [24]: 3.2%
- Dose/organ [25]: 0.01%
- Dose/organ [26]: 0.17%
- Dose/organ [27]: 0.04%
- Dose/organ [28]: 1.52%
- Dose/organ [29]: 0.29%
- Dose/organ [30]: 0.78%
- Dose/organ [31]: 0.2%
- Dose/organ [32]: 0.33%
- Dose/organ [33]: 1.79%
- Dose/organ [34]: 3.8%
- Dose/organ [35]: 0.65%
- Dose/organ [36]: 1.44%
- Dose/organ [37]: 2.24%
- Dose/organ [38]: 0.54%
- Dose/organ [39]: 17.81%
- Dose/organ [40]: 31.62%
- Dose/organ [41]: 5.42%
- Dose/organ [42]: 0.21%
- Dose/organ [43]: 5.91%
- Dose/organ [44]: 0.05%
- Dose/organ [45]: 3.26%
- Dose/organ [46]: 10.93%
